Results reported in ChEMBL document CHEMBL1833906, “Design and evaluation of a novel fluorescent CB2 ligand as probe for receptor visualization in immune cells” (Bioorg Med Chem Lett, 2011).
The source made the active and inactive calls. No cut-off for these calls is given here.

Legend:
[1] = molecular target: Cannabinoid receptor 1 (Homo sapiens) (UniProt P21554); experiment: Displacement of [3H]-CP55940 from cannabinoid CB1 receptor at 10 uM
Summary of the method: (§1)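 Single-point competitive radioligand binding screen at 10 µM test concentration, measured as % inhibition of radioligand binding. Radioligands: [3H]CP55940 for CB1, [3H]ketanserin for 5-HT2A, [3H]mesulergine for 5-HT2C. Run by the NIMH Psychoactive Drug Screening Program.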

[2] = molecular target: 5-hydroxytryptamine receptor 2A (Homo sapiens) (UniProt P28223); experiment: Displacement of [3H]-kentanserin from 5HT2A receptor at 10 uM; summary of the method: as §1
Chain of 5-hydroxytryptamine receptor 2A (Homo sapiens) (P28223 whole entry): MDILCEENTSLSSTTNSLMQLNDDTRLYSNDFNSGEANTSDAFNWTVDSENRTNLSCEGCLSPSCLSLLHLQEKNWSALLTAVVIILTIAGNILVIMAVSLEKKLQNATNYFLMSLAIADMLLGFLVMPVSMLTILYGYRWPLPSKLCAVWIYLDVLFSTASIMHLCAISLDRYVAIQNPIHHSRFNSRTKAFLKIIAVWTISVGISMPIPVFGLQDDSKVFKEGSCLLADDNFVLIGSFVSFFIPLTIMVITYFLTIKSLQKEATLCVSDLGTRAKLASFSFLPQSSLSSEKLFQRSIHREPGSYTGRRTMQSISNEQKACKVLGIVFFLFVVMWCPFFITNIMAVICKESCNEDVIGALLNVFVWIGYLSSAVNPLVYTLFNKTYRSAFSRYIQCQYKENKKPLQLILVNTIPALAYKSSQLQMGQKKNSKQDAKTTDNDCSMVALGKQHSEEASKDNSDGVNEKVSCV

[3] = molecular target: T1, 5-hydroxytryptamine receptor 2C (Homo sapiens) (UniProt P28335); experiment: Displacement of [3H]-mesulergine from 5HT2C receptor at 10 uM; summary of the method: as §1
T1 sequence (whole entry): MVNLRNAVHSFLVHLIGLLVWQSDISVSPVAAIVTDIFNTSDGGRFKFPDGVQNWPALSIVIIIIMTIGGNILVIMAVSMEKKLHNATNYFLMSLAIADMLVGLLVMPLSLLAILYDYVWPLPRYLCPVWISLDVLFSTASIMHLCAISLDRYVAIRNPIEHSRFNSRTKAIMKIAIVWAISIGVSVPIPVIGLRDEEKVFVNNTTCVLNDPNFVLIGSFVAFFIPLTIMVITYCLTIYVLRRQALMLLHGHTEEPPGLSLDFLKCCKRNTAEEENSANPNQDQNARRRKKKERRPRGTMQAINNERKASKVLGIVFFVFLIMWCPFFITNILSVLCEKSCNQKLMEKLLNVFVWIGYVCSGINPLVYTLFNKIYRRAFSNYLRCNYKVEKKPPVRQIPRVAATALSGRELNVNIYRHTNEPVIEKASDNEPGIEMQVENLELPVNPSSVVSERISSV

[4] = molecular target: Cannabinoid receptor 2 (Homo sapiens, UniProt P34972); experiment: Displacement of [3H]-CP55940 from human recombinant cannabinoid CB2 receptor expressed in CHO-K1 cells; assay type: cell-based
Chain of Cannabinoid receptor 2 (P34972 whole entry): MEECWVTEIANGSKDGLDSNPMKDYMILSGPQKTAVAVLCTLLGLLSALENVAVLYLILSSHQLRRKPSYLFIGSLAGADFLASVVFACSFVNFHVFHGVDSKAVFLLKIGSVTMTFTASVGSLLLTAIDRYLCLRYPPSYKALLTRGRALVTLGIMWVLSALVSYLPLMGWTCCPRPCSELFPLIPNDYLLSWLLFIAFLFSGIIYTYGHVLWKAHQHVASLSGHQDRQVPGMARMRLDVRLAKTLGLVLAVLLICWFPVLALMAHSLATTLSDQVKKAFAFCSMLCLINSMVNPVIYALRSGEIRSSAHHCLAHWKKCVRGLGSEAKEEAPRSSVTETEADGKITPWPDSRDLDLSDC

[5] = molecular target: Cannabinoid receptor 2 (Mus musculus) (UniProt P47936); experiment: Binding affinity to cannabinoid CB2 receptor in non transfected BALB/c mouse CD4+ T cells at 5 uM after 30 mins […] by confocal microscopic analysis; assay type: cell-based; settings: T-cell
Chain of Cannabinoid receptor 2 (Mus musculus) (P47936 whole entry): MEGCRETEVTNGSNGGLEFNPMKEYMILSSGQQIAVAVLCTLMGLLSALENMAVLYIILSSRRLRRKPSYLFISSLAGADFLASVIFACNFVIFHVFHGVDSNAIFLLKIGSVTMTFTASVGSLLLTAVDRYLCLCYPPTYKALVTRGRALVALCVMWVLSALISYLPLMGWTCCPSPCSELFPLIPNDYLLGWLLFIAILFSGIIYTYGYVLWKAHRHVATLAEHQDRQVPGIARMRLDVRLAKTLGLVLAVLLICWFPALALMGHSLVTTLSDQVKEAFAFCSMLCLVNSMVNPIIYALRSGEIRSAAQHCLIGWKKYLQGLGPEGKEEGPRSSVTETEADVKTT

[6] = molecular target: Cannabinoid receptor 2 (Mus musculus) (UniProt P47936); experiment: Binding affinity to cannabinoid CB2 receptor in non transfected BALB/c mouse CD4+ T cells at 1 uM after 30 mins using PE-conjugated […] antibody staining by confocal microscopic analysis; assay type: cell-based; settings: T-cell
Summary of the method: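 T cells were purified from peripheral lymph nodes of BALB/c mice and stained with PE-conjugated anti-CD4 antibody plus NBD-labelled probe at 0.1, 1.0 or 5 µM. Incubation on ice for 30 min is stated for the 5 µM condition. CD4+ cells were imaged by confocal microscopy (x40).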

[7] = molecular target: Cannabinoid receptor 2 (Mus musculus) (UniProt P47936); experiment: Binding affinity to cannabinoid CB2 receptor in non transfected BALB/c mouse CD4+ T cells at 0.1 uM after 30 mins using […] by confocal microscopic analysis; assay type: cell-based; settings: T-cell
[8] = molecular target: Cannabinoid receptor 2 (Mus musculus) (UniProt P47936); experiment: Binding affinity to cannabinoid CB2 receptor in non transfected BALB/c mouse CD4+ T cells after 30 mins […] by confocal microscopic analysis in presence of CB2 receptor agonist GW842166X; assay type: cell-based; settings: T-cell
[9] = molecular target: Cannabinoid receptor 2 (Mus musculus) (UniProt P47936); experiment: Binding affinity to cannabinoid CB2 receptor in mouse B lymphocytes at 5 uM after 30 mins using PE-conjugated anti-B220 antibody staining by flow cytometric analysis; assay type: cell-based
Summary of the method: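 Lung mononuclear cells from mice were prepared by collagenase digestion of lung tissue. They were stained with PE-conjugated anti-B220 antibody and NBD-labelled probe at 5 µM on ice for 30 min, then analysed by flow cytometry.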

[10] = molecular target: Cannabinoid receptor 2 (Mus musculus) (UniProt P47936); experiment: Binding affinity to cannabinoid CB2 receptor in mouse B lymphocytes at 5 uM after 30 mins using PE-conjugated anti-B220 antibody staining by flow cytometric analysis in presence of GW842166X; assay type: cell-based
Summary of the method: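 Mouse lung mononuclear cells, prepared by collagenase digestion, were first preincubated on ice for 5 min with the CB2 agonist GW842166X at 100 µM. They were then stained with PE-conjugated anti-B220 antibody and NBD-labelled probe at 5 µM on ice for 30 min, and analysed by flow cytometry.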

Chain of Cannabinoid receptor 1 (Homo sapiens) (P21554 whole entry): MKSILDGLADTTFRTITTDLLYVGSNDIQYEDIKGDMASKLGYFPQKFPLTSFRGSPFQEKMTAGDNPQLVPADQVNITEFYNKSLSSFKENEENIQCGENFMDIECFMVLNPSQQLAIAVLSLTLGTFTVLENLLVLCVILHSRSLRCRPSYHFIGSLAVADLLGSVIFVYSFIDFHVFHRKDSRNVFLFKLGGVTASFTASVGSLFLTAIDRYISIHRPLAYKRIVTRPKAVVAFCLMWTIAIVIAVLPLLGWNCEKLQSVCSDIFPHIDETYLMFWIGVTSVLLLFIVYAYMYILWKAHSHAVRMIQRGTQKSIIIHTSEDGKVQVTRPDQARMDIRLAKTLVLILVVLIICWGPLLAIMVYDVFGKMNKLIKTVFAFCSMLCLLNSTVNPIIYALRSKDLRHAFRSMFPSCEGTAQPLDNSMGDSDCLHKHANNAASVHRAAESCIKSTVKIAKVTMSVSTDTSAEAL

## CCCCCN1C(=O)/C(=N\NC(=O)CN(C)c2ccc([N+](=O)[O-])c3nonc23)c2ccc(OC)cc21
[1]
  inhibition: < 40%
[2]
  inhibition: < 40%
[3]
  inhibition: < 40%
[4]
  Ki: 387 nM
[5]
  Activity: Active
[6]
  Activity: inactive
[7]
  Activity: inactive
[8]
  Activity: inactive
[9]
  Activity: Active
[10]
  Activity: inactive
